Source: ChEMBL document CHEMBL2321691 (J Med Chem, 2013)
Activity calls are given as the source filed them. The rule behind the calls is not given here.

Legend:
[1] = Inhibition of bovine brain tubulin polymerization after 30 mins by spectrophotometry; design: species or system Bos taurus
Summary of the method: (§1)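 Bovine brain tubulin at 1.5 mg/mL, pH 6.7, in 0.1 M MES, 1 mM EGTA, 1 mM MgCl2, 1 mM β-ME, 1.5 mM GTP with ligand. Incubated 20 °C for 30 min, then on ice 10 min. Assembly read as the A450 rise on a shift from 4 to 38 °C; inhibition is plateau minus baseline against ligand-free control. IC50 from monoexponential fits.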

[2] = tested on: HeLa; test: Induction of apoptosis in human HeLa cells assessed as accumulation at sub-G0/G1 phase at 50 nM after 72 hrs by […] analysis; type: functional, cell-based
[3] = tested on: A549; test: Cytotoxicity against human A549 cells assessed as growth inhibition after 72 hrs by XTT assay; type: functional, cell-based; conditions: A549, 72 h
Summary of the method: (§2)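 Cells seeded at 1.5 x 10^3 per well (A549, HeLa, HT-29) or 3 x 10^3 (HL-60) in medium with 10% heat-inactivated FBS. Compound tested from 10-5 to 10-13 M for 72 h at 37 °C, then XTT readout. […] Triplicate wells, three experiments; mean ± S.D.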

[4] = tested on: HeLa; test: Induction of apoptosis in human HeLa cells assessed as processing of procaspase-3 into the p19/p17 active form at 50 nM by Western blotting analysis; type: functional, cell-based
Summary of the method: (§3)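 HeLa cells given 50 nM compound for several times; untreated controls run in parallel. About 5 x 10^6 cells lysed and run on reducing SDS gels (12% for caspase-3, 8% for PARP), then blotted to nitrocellulose. Probed overnight with anti-active caspase-3 (p19/p17) or C2.10 anti-PARP (116 kDa and p85), each 1:1000. β-actin loading control; ECL detection. Three experiments.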

[5] = tested on: HeLa; test: Induction of apoptosis in human HeLa cells at 50 nM after 72 hrs by […] analysis in presence of caspase inhibitor z-VAD-fmk relative to control; type: functional
[6] = tested on: HeLa; test: Induction of apoptosis in human HeLa cells assessed as PARP cleavage at 50 nM by Western blotting analysis; type: functional, cell-based; summary of the method: as §3
[7] = tested on: HeLa; test: Cytotoxicity against human HeLa cells assessed as growth inhibition after 72 hrs by XTT assay
[8] = tested on: HeLa; test: Cell cycle arrest in human HeLa cells assessed as accumulation at G2/M phase at 10^-8 M incubated for 18 hrs by propidium iodide staining-based FACS flow cytometric analysis relative to control; type: functional
Summary of the method: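 HeLa cells treated 18 h at 10^-8 M, with untreated controls run in parallel. 2-4 x 10^5 cells fixed overnight in 70% ethanol at 4 °C, washed in PBS, then incubated 1 h at room temperature with 1 mg/mL RNAse A and 20 µg/mL propidium iodide. DNA content read by FACSCalibur flow cytometry; percentage of cells in G2/M. Representative of three experiments.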

[9] = tested on: HL-60; test: Cytotoxicity against human HL60 cells assessed as growth inhibition after 72 hrs by XTT assay; type: functional, cell-based; conditions: HL-60, 72 h; summary of the method: as §2
[10] = tested on: HeLa; test: Inhibition of microtubule system in human HeLa cells at 10 nM after 18 hrs by confocal microscopic analysis; type: cell-based
Summary of the method: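 HeLa cells grown on poly-L-lysine coverslips and treated 18 h at 10^-8 M. Washed in HPEM (pH 6.6), fixed 15 min in 4% paraformaldehyde, permeabilized with 0.5% Triton X-100. Stained with anti-α-tubulin (1:150, 1 h), then CY3 anti-mouse IgG (1:100, 1 h, 4 °C). Imaged by confocal microscopy; representative of at least three experiments.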

[11] = tested on: HeLa; test: Induction of apoptosis in human HeLa cells at 50 nM after 72 hrs by […] analysis relative to control; type: functional
[12] = species: Bos taurus; test: Inhibition of bovine brain tubulin polymerization at 20 uM after 30 mins by spectrophotometry; summary of the method: as §1
[13] = tested on: HT-29; test: Cytotoxicity against human HT-29 cells assessed as growth inhibition after 72 hrs by XTT assay; type: functional, cell-based; conditions: HT-29, 72 h; summary of the method: as §2
[14] = tested on: HeLa; test: Induction of apoptosis in human HeLa cells assessed as accumulation of DNA at sub-G0/G1 phase incubated for 24 hrs by propidium iodide staining-based FACS flow cytometric analysis relative to control; type: functional; conditions: in the assay text read “72 hrs” for “24 hrs”
Summary of the method: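 Apoptosis counted as percentage of HeLa cells in the sub-G0/G1 peak. Cells fixed in 70% ethanol, stained 1 h with RNAse A (1 mg/mL) and propidium iodide (20 µg/mL), then read by flow cytometry. Time-course used 5-100 nM for 18-72 h.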

For `C=C(c1cc(OC)c(OC)c(OC)c1)c1ccc2c(c1)c(C#N)cn2C`, the IC50 [1] was 1200 nM, the Activity [2] was “Active” and the IC50 [3] was 8.4 nM. The Activity [4] was “Active”, the Activity [5] was 5% and the Activity [6] was “Active”. It also gave an IC50 [7] of 2.9 nM, an Activity [8] of over 83% and an IC50 [9] of 1.3 nM. For the same compound, the inhibition [10] was “Active”, the Activity [11] was 19.5% and the inhibition [12] was 93%. It also gave an IC50 [13] of 3.9 nM and an Activity [14] of 20%.
